Several values for one entry are separate records, joined by “and”; a condition that tells them apart may be missing. Identical values can stand only once. Each block holds one substance with its values, some of them ahead of it.
Legend:
[1] = test system: Tumor Cell line; test: Evaluated in vitro for the log10 molecular concentration that caused […] tumor growth of 60 human tumor cell lines.; assay type: functional, cell-based
Procedure, shortened: (§1)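 Cells preincubated 24 h, then exposed to the agent at five 10-fold dilutions (0.01–100 μM for the platinum complexes) for 48 h. Cells fixed in situ and stained; solubilized stain read spectrophotometrically. Panel of leukemia, non-small-cell lung, ovarian and renal lines. Log GI50 or TGI taken per cell line in one experiment, then averaged across lines.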

[2] = test system: Tumor Cell line; test: Evaluated in vitro for the log10 molecular concentration that caused 50 % inhibition of tumor growth of 60 human tumor cell lines; assay type: functional, cell-based; procedure, shortened: as §1
[3] = test system: Mus musculus; test: The compound was evaluated for the mean body weight change (BWC) in mice infected with cisplatin sensitive L1210 Leukemia (dose 10 mg/kg, ip),day 9; assay type: functional, organism-based; parameters: dose 10 mg/kg
Procedure, shortened: (§2)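 CD2F1 mice implanted ip on day 0 with 10^5 L1210/0 (parent) leukemia cells, in groups of 6 or 10 (20 or 30 controls). Complexes given ip in saline plus Tween 80 on days 1, 5 and 9. BWC is the group mean weight change, day 5 minus day 1. MST is median survival and %ILS is calculated from MST, both from dying mice only, excluding day 30 survivors.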

[4] = test system: Mus musculus; test: The compound was evaluated for the median survival time (MST) in mice infected with cisplatin resistant L1210 Leukemia (dose 5 mg/kg, ip), day 1; assay type: functional, organism-based; parameters: dose 5 mg/kg
Procedure, shortened: (§3)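 On day 0, 10⁵ parent or cisplatin-resistant L1210 cells were implanted ip into CD2F1 mice, 6 or 10 per dose group (20 or 30 controls). Dosing was ip on days 1, 5 and 9 in saline plus Tween 80. Median survival time was taken from dying mice only, excluding day-30 survivors. Both sublines were tested concurrently.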

[5] = test system: Mus musculus; test: The compound was evaluated for the median survival time (MST) in mice infected with cisplatin sensitive L1210 Leukemia (dose 10 mg/kg, ip), day 1; assay type: functional, organism-based; parameters: dose 10 mg/kg; procedure, shortened: as §2
[6] = test system: Mus musculus; test: The compound was evaluated for the mean body weight change (BWC) in mice infected with cisplatin sensitive L1210 Leukemia (dose 5 mg/kg, ip),day 1; assay type: functional, organism-based; parameters: dose 5 mg/kg; procedure, shortened: as §2
[7] = test system: Mus musculus; test: The compound was evaluated for the median survival time (MST) in mice infected with cisplatin sensitive L1210 Leukemia (dose 15 mg/kg, ip), day 1; assay type: functional, organism-based; parameters: dose 15 mg/kg; procedure, shortened: as §2
[8] = test system: Mus musculus; test: The compound was evaluated for the mean body weight change (BWC) in mice infected with cisplatin sensitive L1210 Leukemia (dose 15 mg/kg, ip),day 1; assay type: functional, organism-based; parameters: dose 15 mg/kg; procedure, shortened: as §2
[9] = species: Mus musculus; test: The compound was evaluated for the percentage increase in life span (ILS) based on dying mice only (excludes day 10 survivors) for following doses against L1210 Leukemia cell line, day5; assay type: functional, organism-based
[10] = test system: Mus musculus; test: The compound was evaluated for the median survival time (MST) in mice infected with cisplatin sensitive L1210 Leukemia (dose 30 mg/kg, ip), day 1; assay type: functional, organism-based; parameters: dose 30 mg/kg; procedure, shortened: as §2
[11] = test system: Mus musculus; test: The compound was evaluated for the median survival time (MST) in mice infected with cisplatin sensitive L1210 Leukemia (dose 40 mg/kg, ip), day 5; assay type: functional, organism-based; parameters: dose 40 mg/kg; procedure, shortened: as §2
[12] = test system: Mus musculus; test: The compound was evaluated for the mean body weight change (BWC) in mice infected with cisplatin sensitive L1210 Leukemia (dose 40 mg/kg, ip),day 1; assay type: functional, organism-based; parameters: dose 40 mg/kg; procedure, shortened: as §2
[13] = species: Mus musculus; test: The compound was evaluated for the percentage increase in life span (ILS) based on dying mice only (excludes day 20 survivors) for following doses against L1210 Leukemia cell line, day1; assay type: functional, organism-based
[14] = test system: Mus musculus; test: The compound was evaluated for the mean body weight change (BWC) in mice infected with cisplatin resistant L1210 Leukemia (dose 30 mg/kg, ip),day 1; assay type: functional, organism-based; parameters: dose 30 mg/kg
Procedure, shortened: (§4)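 CD2F1 mice, 6 or 10 per dose group (20 or 30 controls), were implanted ip on day 0 with 10⁵ L1210/0 (parent) or L1210/cisplatin (resistant) leukemia cells. Complexes were given ip in saline plus Tween 80 on days 1, 5 and 9. Read-out was mean body weight change per group, day 5 minus day 1. Sensitive and resistant arms ran simultaneously from the same preparations.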

[15] = test system: Mus musculus; test: The compound was evaluated for the mean body weight change (BWC) in mice infected with cisplatin resistant L1210 Leukemia (dose 15 mg/kg, ip),day 1; assay type: functional, organism-based; parameters: dose 15 mg/kg; procedure, shortened: as §4
[16] = test system: Mus musculus; test: The compound was evaluated for the median survival time (MST) in mice infected with cisplatin sensitive L1210 Leukemia (dose 80 mg/kg, ip), day 5; assay type: functional, organism-based; parameters: dose 80 mg/kg; procedure, shortened: as §2
[17] = test system: Mus musculus; test: The compound was evaluated for the mean body weight change (BWC) in mice infected with cisplatin resistant L1210 Leukemia (dose 20 mg/kg, ip),day 1; assay type: functional, organism-based; parameters: dose 20 mg/kg; procedure, shortened: as §4
[18] = test system: Mus musculus; test: The compound was evaluated for the median survival time (MST) in mice infected with cisplatin resistant L1210 Leukemia (dose 30 mg/kg, ip), day 1; assay type: functional, organism-based; parameters: dose 30 mg/kg; procedure, shortened: as §3
[19] = test system: Mus musculus; test: The compound was evaluated for the mean body weight change (BWC) in mice infected with cisplatin resistant L1210 Leukemia (dose 5 mg/kg, ip),day 1; assay type: functional, organism-based; parameters: dose 5 mg/kg; procedure, shortened: as §4
[20] = test system: Mus musculus; test: The compound was evaluated for the median survival time (MST) in mice infected with cisplatin sensitive L1210 Leukemia (dose 20 mg/kg, ip), day 5; assay type: functional, organism-based; parameters: dose 20 mg/kg; procedure, shortened: as §2
[21] = test system: Mus musculus; test: The compound was evaluated for the median survival time (MST) in mice infected with cisplatin sensitive L1210 Leukemia (dose 10 mg/kg, ip), day 9; assay type: functional, organism-based; parameters: dose 10 mg/kg; procedure, shortened: as §2
[22] = test system: Mus musculus; test: The compound was evaluated for the median survival time (MST) in mice infected with cisplatin sensitive L1210 Leukemia (dose 20 mg/kg, ip), day 1; assay type: functional, organism-based; parameters: dose 20 mg/kg; procedure, shortened: as §2
[23] = test system: Mus musculus; test: The compound was evaluated for the mean body weight change (BWC) in mice infected with cisplatin sensitive L1210 Leukemia (dose 20 mg/kg, ip),day 5; assay type: functional, organism-based; parameters: dose 20 mg/kg; procedure, shortened: as §2
[24] = test system: Mus musculus; test: The compound was evaluated for the mean body weight change (BWC) in mice infected with cisplatin sensitive L1210 Leukemia (dose 40 mg/kg, ip),day 5; assay type: functional, organism-based; parameters: dose 40 mg/kg; procedure, shortened: as §2
[25] = species: Mus musculus; test: The compound was evaluated for the percentage increase in life span (ILS) based on dying mice only (excludes day 20 survivors) for following doses against L1210 Leukemia cell line, day5; assay type: functional, organism-based
[26] = test system: Mus musculus; test: The compound was evaluated for the median survival time (MST) in mice infected with cisplatin resistant L1210 Leukemia (dose 20 mg/kg, ip), day 1; assay type: functional, organism-based; parameters: dose 20 mg/kg; procedure, shortened: as §3
[27] = species: Mus musculus; test: The compound was evaluated for the percentage increase in life span (ILS) based on dying mice only (excludes day 40 survivors) for following doses against L1210 Leukemia cell line, day5; assay type: functional, organism-based
[28] = test system: Mus musculus; test: The compound was evaluated for the median survival time (MST) in mice infected with cisplatin sensitive L1210 Leukemia (dose 40 mg/kg, ip), day 9; assay type: functional, organism-based; parameters: dose 40 mg/kg; procedure, shortened: as §2
[29] = species: Mus musculus; test: The compound was evaluated for the percentage increase in life span (ILS) based on dying mice only (excludes day survivors) for following doses against L1210 Leukemia cell line, day1; assay type: functional, organism-based; procedure, shortened: as §2
[30] = test system: Mus musculus; test: The compound was evaluated for the mean body weight change (BWC) in mice infected with cisplatin sensitive L1210 Leukemia (dose 10 mg/kg, ip),day 5; assay type: functional, organism-based; parameters: dose 10 mg/kg; procedure, shortened: as §2
[31] = test system: Mus musculus; test: The compound was evaluated for the median survival time (MST) in mice infected with cisplatin resistant L1210 Leukemia (dose 15 mg/kg, ip), day 1; assay type: functional, organism-based; parameters: dose 15 mg/kg; procedure, shortened: as §3
[32] = species: Mus musculus; test: The compound was evaluated for the percentage increase in life span (ILS) based on dying mice only (excludes day 15 survivors) for following doses against L1210 Leukemia cell line, day1; assay type: functional, organism-based
[33] = species: Mus musculus; test: The compound was evaluated for the percentage increase in life span (ILS) based on dying mice only (excludes day 40 survivors) for following doses against L1210 Leukemia cell line, day9; assay type: functional, organism-based
[34] = test system: Mus musculus; test: The compound was evaluated for the mean body weight change (BWC) in mice infected with cisplatin sensitive L1210 Leukemia (dose 80 mg/kg, ip),day 5; assay type: functional, organism-based; parameters: dose 80 mg/kg; procedure, shortened: as §2
[35] = test system: Mus musculus; test: The compound was evaluated for the mean body weight change (BWC) in mice infected with cisplatin sensitive L1210 Leukemia (dose 30 mg/kg, ip),day 1; assay type: functional, organism-based; parameters: dose 30 mg/kg; procedure, shortened: as §2
[36] = test system: Mus musculus; test: The compound was evaluated for the mean body weight change (BWC) in mice infected with cisplatin sensitive L1210 Leukemia (dose 20 mg/kg, ip),day 9; assay type: functional, organism-based; parameters: dose 20 mg/kg; procedure, shortened: as §2
[37] = test system: Mus musculus; test: The compound was evaluated for the median survival time (MST) in mice infected with cisplatin sensitive L1210 Leukemia (dose 10 mg/kg, ip), day 5; assay type: functional, organism-based; parameters: dose 10 mg/kg; procedure, shortened: as §2
[38] = test system: Mus musculus; test: The compound was evaluated for the mean body weight change (BWC) in mice infected with cisplatin sensitive L1210 Leukemia (dose 20 mg/kg, ip),day 1; assay type: functional, organism-based; parameters: dose 20 mg/kg; procedure, shortened: as §4
[39] = test system: Mus musculus; test: The compound was evaluated for the median survival time (MST) in mice infected with cisplatin sensitive L1210 Leukemia (dose 5 mg/kg, ip), day 1; assay type: functional, organism-based; parameters: dose 5 mg/kg; procedure, shortened: as §2
[40] = test system: Mus musculus; test: The compound was evaluated for the median survival time (MST) in mice infected with cisplatin sensitive L1210 Leukemia (dose 20 mg/kg, ip), day 9; assay type: functional, organism-based; parameters: dose 20 mg/kg; procedure, shortened: as §2
[41] = test system: Mus musculus; test: The compound was evaluated for the mean body weight change (BWC) in mice infected with cisplatin sensitive L1210 Leukemia (dose 80 mg/kg, ip),day 9; assay type: functional, organism-based; parameters: dose 80 mg/kg; procedure, shortened: as §2
[42] = test system: Mus musculus; test: The compound was evaluated for the median survival time (MST) in mice infected with cisplatin sensitive L1210 Leukemia (dose 80 mg/kg, ip), day 9; assay type: functional, organism-based; parameters: dose 80 mg/kg; procedure, shortened: as §2

- GI50 [2]: 4.47 µM
Substance: [Bis(aminomethyl)tetramethylenesilane]tetrachloropaltinum(IV)
- TGI [1]: 49 µM

- GI50 [2]: 6.17 µM
Substance: [Bis(aminomethyl)ethylmethylsilane]tetrachloroplatinum(IV)
- TGI [1]: 39.8 µM

Substance: [Bis(aminomethyl)dimethylsilane]dichloroplatinum (II)
- BWC [3]: -0.2 g
- MST [4]: 12.5 days
- MST [5]: 22.5 days and 10.5 days
- BWC [6]: -0.4 g
- MST [7]: 16.3 days
- BWC [8]: -1.7 g
- ILS [9]: 109%
- MST [10]: 21.5 days
- MST [11]: 30 days
- BWC [12]: -2.9 g
- ILS [13]: 88%
- BWC [14]: -2.5 g
- BWC [15]: -0.4 g
- MST [16]: 11.8 days
- BWC [17]: -2.7 g
- MST [18]: 14.8 days
- BWC [19]: 0.1 g
- TGI [1]: 83.2 µM
- MST [20]: 20.5 days
- MST [21]: 15.5 days
- MST [22]: 16.8 days
- GI50 [2]: 20.4 µM
- BWC [23]: -0.6 g
- BWC [24]: -0.9 g
- ILS [25]: 138%
- MST [26]: 13.8 days
- ILS [27]: 248%
- MST [28]: 11.7 days
- ILS [29]: 152%
- BWC [30]: -0.9 g
- MST [31]: 18.3 days
- ILS [32]: 83%
- ILS [33]: 31%
- BWC [34]: -3.5 g
- BWC [35]: -1.1 g
- BWC [36]: -0.2 g
- MST [37]: 18 days
- BWC [38]: -1 g
- MST [39]: 21.5 days
- MST [40]: 22.5 days
- BWC [41]: -4.3 g
- MST [42]: 6.3 days

Source: ChEMBL document CHEMBL1128557, “Synthesis, antitumor activity, and chemical properties of silaplatin and related platinum (II) and platinum (IV) complexes derived from beta-silyl amines” (J Med Chem, 1995)
